# Source: the RNAGym collection of RNA variant scans (doi:10.1038/nmeth.2970)
# B1: NELF-E aptamer (parent)
# chain: CCCAACGACUGCCGAGCGAGAUUACGCUUGAGCGCCCCACUGAGGAUGCCCACGGGCGAUUGGGGCACGG
# Variants of: B1
# Test: HiTS-RAP
# Conditions: with NELF-E (Drosophila)
# Summary of the method: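 Aptamer DNA templates bearing a T7 promoter and a ter site were sequenced on an Illumina GAIIx flowcell. T7 RNA polymerase then transcribed them in situ, and GST-Tus halted transcription over 30 minutes at 37°C. After a 30-minute room-temperature equilibration with NELF-E-mOrange at 0.064 to 1000 nM in HEPES binding buffer, clusters were imaged, using only the first binding curve. Intensities normalised to sequencing intensity were averaged per sequence and fitted with weighted Hill fits to give Kd, retaining only fits whose variance stayed under 1,000,000.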
row,Variant,Kd
1,CCCAACGACUGCCGAGCGAGAUUACGCUUGAGCGCCCCACUGAGUGUGCCCACGGGCGAUUGGGGCACGG [G45U A46G],5.32 nM
2,CCCAGCGACUGCAGAGCGAGAUUACGCUUGAGCGCCCCACUGAGGAUGCCCACGGGCGAUUGGGGCACGG [A5G C13A],5.36 nM
3,CCCAACUACUGCCGAGCGAGAGUACGCUUGAGCGCCCCACUGAGGAUGCCCACGGGCGAUUGGGGCACGG [G7U U22G],6.14 nM
4,CCCAACGACUGCCAAGCGAUAUUACGCUUGAGCGCCCCACUGAGGAUGCCCACGGGCGAUUGGGGCACGG [G14A G20U],5.9 nM
5,CCCAACGACUGCCGGGGGAGAUUACGCUUGAGCGCCCCACUGAGGAUGCCCACGGGCGAUUGGGGCACGG [A15G C17G],5.93 nM
6,CCCAACGACUGCCGAGCGAGAUGACGCUUGAGCGCCCCACUGAGGAUGCCCACGGGCGAUUGGGUCACGG [U23G G65U],6.65 nM
7,CCCAACUACUGCCGAGCGAGAUUACGCUUGAGCGCCCCACUGAGGAUGCCCACGGGCGUUUGGGGCACGG [G7U A59U],18.3 nM
8,CCCGACGAGUGCCGAGCGAGAUUACGCUUGAGCGCCCCACUGAGGAUGCCCACGGGCGAUUGGGGCACGG [A4G C9G],5.74 nM
9,CCCAACGACUGCCGAGCGAGAUUGCGCUUGAGCGCCCCACUGAGGAUACCCACGGGCGAUUGGGGCACGG [A24G G48A],14.2 nM
10,CCCAACGACGGCCGAGCGAGAUUACGCUUGAGCGCCCCACUGAGGAUGCCCACGGGCGAUUGGCGCACGG [U10G G64C],6.95 nM
11,CCCAACGACUGCCGAGGGAGAUUACGCUUGAGCGCCCCACUGAGGAGGCCCACGGGCGAUUGGGGCACGG [C17G U47G],4.63 nM
12,CCCGACGACUGCCGAGCGAGAUUACGCUUGAGCGCCCUACUGAGGAUGCCCACGGGCGAUUGGGGCACGG [A4G C38U],8.59 nM
13,CCCAACGACUGCCGAGCGAGAUUACGCUGGAGCGCCCCACUUAGGAUGCCCACGGGCGAUUGGGGCACGG [U29G G42U],10.4 nM
14,CCCAACGACUGCCGUGCGAGAUUACGCUUGAGCGCCCCACGGAGGAUGCCCACGGGCGAUUGGGGCACGG [A15U U41G],6.49 nM
15,CCCAACUACUGCCGAGCGAGAUUACGCUGGAGCGCCCCACUGAGGAUGCCCACGGGCGAUUGGGGCACGG [G7U U29G],6.33 nM
16,CCCGACGACUGCCGAGCGAGAUUACGCUUGAGCGCCCCACUGAGGAUGCCCACGGGCGAGUGGGGCACGG [A4G U60G],6.94 nM
17,CCCAACGACUGCCGAGCGAGAUUACGCUGGAGCGCCCCACUGAGGAUGCCCACGGGCGGUUGGGGCACGG [U29G A59G],50.9 nM
18,CCCAACGACUGCCGAGCGAGAUUACGCUUGAGCGCCACACUGAGGAUGCCCACGGGCGAUUGGGGCACGG [C37A],13.7 nM
19,CCCACCGACUGCCGAGCGAGAUUACGCUGGAGCGCCCCACUGAGGAUGCCCACGGGCGAUUGGGGCACGG [A5C U29G],7.04 nM
20,CCCAACUACUGCCGAGCGAGAUGACGCUUGAGCGCCCCACUGAGGAUGCCCACGGGCGAUUGGGGCACGG [G7U U23G],6.08 nM

row,Variant,Kd
1,CCCAACGACUGCCGAGCGAGAUUACGCUUGAGCGCCCCACUGAGGAUGCCCACGGGCGAUUGGAGCGCGG [G64A A67G],4.84 nM
2,CCCAACGACUGCCGAGCGGGAUUACGCUUGAGCGCCCCACUGAGGAGGCCCACGGGCGAUUGGGGCACGG [A19G U47G],7.16 nM
3,CCCAACGACUGCCGAGCGAGAUUACGCUUGAGCGCCCCACUCAGGAUGCCCACGGGCGAUUGGGGCACGG [G42C],44.2 nM
4,CCCAACGACUGCGGAGCGAGAUUACGCUUGAGCGCCACACUGAGGAUGCCCACGGGCGAUUGGGGCACGG [C13G C37A],21.7 nM
5,CCCAAGGACUGCCGAGCGAGAUUACGCUUGAGCGCCCCACUGAGGAUGCCCACGGGGGAUUGGGGCACGG [C6G C57G],6.54 nM
6,CCCAACGACUGCCGAGCGAGAUUGCGCUUGAGCGCCCCACUGAGGAUGCCCACGGGCGGUUGGGGCACGG [A24G A59G],36.5 nM
7,CCCAACGACUGCCGAGGGUGAUUACGCUUGAGCGCCCCACUGAGGAUGCCCACGGGCGAUUGGGGCACGG [C17G A19U],7.26 nM
8,CCCAACGACUGCCGAGCGAGAUUACGCUUGCGCGCCCCACUGAGGAUGCCCACGGGCGAUUGGGGCACGG [A31C],4.61 nM
9,CCCAACGACUGCCGAGCGAGAGUACGCUUGAGCGCCCCACUGAGGAUGCCCACGGGCGUUUGGGGCACGG [U22G A59U],97.1 nM
10,CCCAACGACUGCCGAGCGAGAUUGCGCUUGAGCGCCCCACUGAGGAUGCCCUCGGGCGAUUGGGGCACGG [A24G A52U],14.2 nM
11,CCCAGCGACUGGCGAGCGAGAUUACGCUUGAGCGCCCCACUGAGGAUGCCCACGGGCGAUUGGGGCACGG [A5G C12G],6.02 nM
12,CCCAACGACGGCCGAGCGAGAUUACGCUUGAGCGCCCCACUGAGGAUGCCUACGGGCGAUUGGGGCACGG [U10G C51U],6.95 nM
13,CCCAACGACGGCCGAGCGAGAUUACGCUGGAGCGCCCCACUGAGGAUGCCCACGGGCGAUUGGGGCACGG [U10G U29G],5.05 nM
14,CCCAACGACUGCCGAUCGAGAUUACACUUGAGCGCCCCACUGAGGAUGCCCACGGGCGAUUGGGGCACGG [G16U G26A],4.92 nM
15,CCCAACGACUGCCGAGCGAGACUACGCUGGAGCGCCCCACUGAGGAUGCCCACGGGCGAUUGGGGCACGG [U22C U29G],5.29 nM
16,CCCAACGACUGCCGAGCGAGAUUACGCUUGAGCGCGCCACUGAGGAUGCCCACGGGCGAUUGGGGCACGG [C36G],6 nM
17,CCCAACGACUGCCGAGCGAGAGUACGCUUGAGCGCCCCACUGAGGAUGUCCACGGGCGAUUGGGGCACGG [U22G C49U],24.7 nM
18,CCCAACUACUGCCGAGCGAGAUUAUGCUUGAGCGCCCCACUGAGGAUGCCCACGGGCGAUUGGGGCACGG [G7U C25U],5.7 nM
19,CCCAACGACUGGCGAGCGAGAUUACGCUUGAGCGCCCCACUGAGGAUGCCCACGGUCGAUUGGGGCACGG [C12G G56U],6.08 nM
